Results on one compound are retold here after ChEMBL document CHEMBL4477201, “Imidazopyridine and Pyrazolopiperidine Derivatives as Novel Inhibitors of Serine Palmitoyl Transferase” (J Med Chem, 2016).

The nature of series [1]: Ratio of drug uptake in diet-induced obese C57Bl/6 mouse liver to serum at 25 mg/kg, po qd for 4 weeks measured 6 hrs post last dose. It counts as ADME, organism-based. A digest of the protocol:
(§1)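 Male DIO mice dosed orally for 4 weeks. Sacrificed 6 h after the last dose. Compound measured in serum (ng/mL) and liver (ng/g), and the liver:serum ratio calculated.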

Series [2] can be described thus: Dissociation constant, pKa of the compound. Type of series: physicochemical.
The test system of another series is Mus musculus. Put plainly: Reduction in total plasma ceramide level in C57BL6 mouse administered through gavage after 6 hrs by mass spectrometry relative to vehicle-treated control. It counts as functional. A digest of the protocol:
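Normal C57bl6 mice given a single oral dose at six dose levels, n=3 per group. Plasma collected 6 h post dose. C16:0, C20:0, C22:0, C24:0 and C24:1 ceramides measured by mass spectrometry and summed; total reduction calculated versus vehicle. ED50 derived from the dose-response; mean ± SEM.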

For series [3], the target named is T1, Serine palmitoyltransferase 1 (Homo sapiens, UniProt O15269).
T1 sequence (O15269 whole entry): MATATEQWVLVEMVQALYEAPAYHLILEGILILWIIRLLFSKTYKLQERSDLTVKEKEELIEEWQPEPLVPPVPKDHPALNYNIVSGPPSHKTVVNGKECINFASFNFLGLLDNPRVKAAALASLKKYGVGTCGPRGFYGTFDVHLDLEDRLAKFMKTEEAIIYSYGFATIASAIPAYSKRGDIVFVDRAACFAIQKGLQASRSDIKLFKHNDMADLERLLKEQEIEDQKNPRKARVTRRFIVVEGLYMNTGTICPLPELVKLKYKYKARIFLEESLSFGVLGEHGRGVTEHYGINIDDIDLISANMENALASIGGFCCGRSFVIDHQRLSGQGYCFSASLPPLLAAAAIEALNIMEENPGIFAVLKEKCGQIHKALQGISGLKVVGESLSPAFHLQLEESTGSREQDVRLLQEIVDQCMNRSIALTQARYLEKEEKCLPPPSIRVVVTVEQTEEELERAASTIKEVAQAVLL
The series can be described thus: Inhibition of human SPT1 expressed in microsomes of HEK293 cells incubated for 1hr by LC/MS analysis. In outline:
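SPT source was a microsomal fraction from HEK293 cells, with serine and palmitoyl coenzyme A as substrates. Formation of 3-ketodeoxysphinganine quantified by LC/MS. Inhibition determined at 10 concentrations per compound to give IC50.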

The nature of series [4]: Drug uptake in diet-induced obese C57Bl/6 mouse liver at 25 mg/kg, po qd for 4 weeks measured 6 hrs post last dose. The following applies: read-out: Drug uptake. Type of series: ADME, organism-based. A digest of the protocol:
as §1

Series [5] in a line: Drug uptake in diet-induced obese C57Bl/6 mouse liver at 1 mg/kg, po qd for 4 weeks measured 6 hrs post last dose. Type of series: ADME, organism-based. The following applies: read-out: Drug uptake. In outline:
as §1

Series [6] in a line: Ratio of drug uptake in diet-induced obese C57Bl/6 mouse liver to serum at 3 mg/kg, po qd for 4 weeks measured 6 hrs post last dose. Type of series: ADME, organism-based. A digest of the protocol: as §1
Series [7] can be described thus: Ratio of drug uptake in diet-induced obese C57Bl/6 mouse liver to serum at 1 mg/kg, po qd for 4 weeks measured 6 hrs post last dose. It counts as ADME, organism-based. A digest of the protocol: as §1
A short description of series [8]: Toxicity in diet-induced obese C57Bl/6 mouse assessed as decrease in food intake at 10 mg/kg, po qd for 4 weeks. It counts as organism-based. The following applies: in vivo, 672 h. In outline: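 Food intake monitored in DIO mice during 4 weeks of daily oral dosing.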
A short description of series [9]: Cmax in Sprague-Dawley rat at 1 mg/kg, iv. Also noted: dose 1 mg/kg, route intravenous. The following applies: in vivo. It counts as ADME, organism-based. A digest of the protocol: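 Single dose to fasted male Sprague Dawley rats, IV at 1 mg/kg or oral at 3 mg/kg. Plasma levels followed to derive AUC0-24hr, Cmax, half-life, Vdss and oral bioavailability.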

Series [10] is described as follows: Lipophilicity, log P of compound. The following applies: octanol/water. Type of series: physicochemical.

The term Kp denotes tissue or fluid exposure divided by exposure in the circulation. Broadly, the pKa is the negative logarithm of the acid dissociation constant. Usually ED50 stands for the dose that gives a 50% effect, or the effect in half of the subjects. A high value points to weaker potency. By IC50 is commonly meant the point on the concentration scale where inhibition reaches its midpoint. One may read the Cmax as the peak of the concentration-time curve. As a reminder, the logP is a log measure of how a compound divides between an organic and an aqueous phase. Higher therefore signals a more lipophilic compound. As for `CCCCCCC(=O)N1CCc2c(c(-c3ccc(C(C)(C)C(=O)O)cc3)nn2C)C1`, the Kp at 6 h in [1] turned out to be 99; in series [6], 126; in series [7], 434. The same compound showed a pKa in [2] of 4.19. Also, the Activity entry in the series on Mus musculus is “Dose-dependent effect”; in [8] it was “Non-Toxic”. In the series on Mus musculus (C57BL6, po), this compound returned an ED50 of 8.8 mg/kg. In [3], this compound gave an IC50 of 63.9 nM. Besides, the concentration at 6 h in [4] is 119000 ng/g; in [5], 61200 ng/g. The peak level in series [9] (Cmax) was 756 ng/mL. The compound also displayed a logP in series [10] of 4.66.
